Activity calls are given as the source filed them. No cut-off for these calls is given here.
Tests used:
Coagulation factor X = Coagulation factor X (Homo sapiens, UniProt P00742); test: Inhibition of human factor 10a
Plasma [1] = test: Anticoagulant potency in human plasma assessed as concentration required to double prothrombin time; format: functional
Method in brief: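 Compound in DMSO is added to normal human plasma (3% v/v) and preincubated 4 min at 37 °C. Clotting is started with thromboplastin and timed on an automatic coagulometer. Prolongation is measured against a DMSO control. The concentration that doubles clotting time comes from a least-squares regression, as a mean of duplicate measurements.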

CYP3A4 = CYP3A4 (Homo sapiens, UniProt P08684); test: Inhibition of human CYP3A4 at 10 uM; format: ADME
Method in brief: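 CYP3A4 from human B-lymphoblastoid cells expressing the enzyme (10 nM) is incubated with 100 µM testosterone and 10 µM compound for 30 min at 37 °C. 6β-Hydroxytestosterone is measured by HPLC-UV and reported as % inhibition.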

Plasma [2] = test: Anticoagulant potency in ICR mouse plasma assessed as concentration required to double prothrombin time; format: functional
Mus musculus [3] = test: Ex vivo anticoagulant potency in ICR mouse blood assessed as prothrombin time at 30 mg/kg, po after 1 hr relative to control; format: functional
Method in brief: (§1)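 Male ICR mice (30–35 g) are fasted >12 h and dosed orally as a suspension in 0.5% methylcellulose; controls get vehicle. At 1 h, blood is drawn from the abdominal aorta under pentobarbital (50 mg/kg ip) into 3.8% citrate (9:1). Plasma is spun at 1000g for 10 min, preincubated 4 min at 37 °C, clotted with thromboplastin and timed. The read-out is the clotting-time ratio versus vehicle controls.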

Mus musculus [4] = test: Ex vivo anticoagulant potency in ICR mouse blood assessed as 1.1 times prolongation of prothrombin time at 30 mg/kg, po after 1 hr relative to control; format: functional, organism-based; parameters: dose 30 mg/kg; method in brief: as §1
Mus musculus [5] = test: Ex vivo anticoagulant potency in ICR mouse blood assessed as 1.4 times prolongation of prothrombin time at 100 mg/kg, po after 1 hr relative to control; format: functional, organism-based; parameters: dose 100 mg/kg; method in brief: as §1
Prothrombin = Prothrombin (Homo sapiens, UniProt P00734); test: Inhibition of human thrombin after 30 mins
Method in brief: (§2)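 Human proteases are incubated with compound for 30 min at 37 °C. Enzyme and substrate pairs are: thrombin 0.080 U/mL with S-2366; trypsin 0.040 µg/mL with S-2222; plasmin 0.040 U/mL with S-2366; kallikrein 0.020 U/mL with S-2302; t-PA 4000 U/mL with S-2288. p-Nitroanilide release is followed continuously for 5 min at 405 nm. Ki comes from Lineweaver–Burk plots at varied substrate levels, as means of three determinations.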

Plasma kallikrein = Plasma kallikrein (Homo sapiens, UniProt P03952); test: Inhibition of human kallikrein after 30 mins; method in brief: as §2
Trypsin = Trypsin (Homo sapiens, UniProt P07477+P07478+P35030); test: Inhibition of human trypsin after 30 mins; format: protein assay; method in brief: as §2
Plasminogen = Plasminogen (Homo sapiens, UniProt P00747); test: Inhibition of human plasmin after 30 mins; method in brief: as §2
[6] = target: Tissue-type plasminogen activator (Homo sapiens, UniProt P00750); test: Inhibition of human tPA after 30 mins; method in brief: as §2
[7] = Drug concentration in cynomolgus monkey at 0.3 mg/kg, iv after 5 mins; format: ADME, organism-based, Macaca fascicularis; parameters: dose 0.3 mg/kg, route intravenous; conditions: in vivo, read-out: Drug uptake
Method in brief: (§3)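 Fasted male cynomolgus monkeys (n = 3) are dosed iv in DMA/PEG400 or orally as a 0.5% methylcellulose suspension. Femoral vein blood is taken up to 24 h (from 5 min iv, from 15 min po). Plasma is deproteinized with acetonitrile, diluted with 0.01 mol/L ammonium formate at pH 3.0, and measured by LC/MS/MS. Values are means ± SD of three.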

[8] = AUC in cynomolgus monkey at 0.3 mg/kg, iv; format: ADME, organism-based, Macaca fascicularis; parameters: dose 0.3 mg/kg, route intravenous; conditions: plasma; method in brief: as §3
[9] = Mean residence time in cynomolgus monkey at 0.3 mg/kg, iv; format: ADME, organism-based, Macaca fascicularis; parameters: dose 0.3 mg/kg, route intravenous; conditions: in vivo; method in brief: as §3
[10] = Volume of distribution at steady state in cynomolgus monkey at 0.3 mg/kg, iv; format: ADME, organism-based, Macaca fascicularis; parameters: dose 0.3 mg/kg, route intravenous; conditions: in vivo, read-out: Vdss; method in brief: as §3
[11] = Total clearance in cynomolgus monkey at 0.3 mg/kg, iv; format: ADME, organism-based, Macaca fascicularis; parameters: dose 0.3 mg/kg, route intravenous; conditions: in vivo; method in brief: as §3
[12] = Cmax in cynomolgus monkey at 3 mg/kg, po; format: ADME, organism-based, Macaca fascicularis; parameters: dose 3 mg/kg, route oral; conditions: in vivo; method in brief: as §3
[13] = Tmax in cynomolgus monkey at 3 mg/kg, po; format: ADME, organism-based, Macaca fascicularis; parameters: dose 3 mg/kg, route oral; conditions: in vivo; method in brief: as §3
[14] = AUC in cynomolgus monkey at 3 mg/kg, po; format: ADME, organism-based, Macaca fascicularis; parameters: dose 3 mg/kg, route oral; conditions: plasma; method in brief: as §3
[15] = Mean residence time in cynomolgus monkey at 3 mg/kg, po; format: ADME, organism-based, Macaca fascicularis; parameters: dose 3 mg/kg, route oral; conditions: in vivo; method in brief: as §3
[16] = Oral bioavailability in cynomolgus monkey at 3 mg/kg; format: ADME, organism-based, Macaca fascicularis; conditions: in vivo; method in brief: as §3

CYP3A4, sequence (P08684 whole entry): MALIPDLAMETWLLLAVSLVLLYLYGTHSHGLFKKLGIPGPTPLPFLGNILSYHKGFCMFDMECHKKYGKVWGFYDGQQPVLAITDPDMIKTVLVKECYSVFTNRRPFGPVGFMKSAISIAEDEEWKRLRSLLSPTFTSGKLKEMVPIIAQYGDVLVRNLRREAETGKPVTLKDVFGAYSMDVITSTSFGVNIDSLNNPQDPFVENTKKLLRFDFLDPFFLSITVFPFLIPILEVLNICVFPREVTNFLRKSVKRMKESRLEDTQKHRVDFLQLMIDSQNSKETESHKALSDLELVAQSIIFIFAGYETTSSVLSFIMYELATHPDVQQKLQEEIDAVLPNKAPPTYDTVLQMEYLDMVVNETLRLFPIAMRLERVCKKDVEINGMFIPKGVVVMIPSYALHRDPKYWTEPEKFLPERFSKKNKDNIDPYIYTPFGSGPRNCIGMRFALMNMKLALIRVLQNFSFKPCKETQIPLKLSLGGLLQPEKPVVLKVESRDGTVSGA
Coagulation factor X, sequence (P00742 41-179 limits assumed): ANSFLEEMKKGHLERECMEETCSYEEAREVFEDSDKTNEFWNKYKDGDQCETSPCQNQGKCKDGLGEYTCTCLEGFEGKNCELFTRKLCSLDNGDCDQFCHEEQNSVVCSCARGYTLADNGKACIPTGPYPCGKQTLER
Coagulation factor X, sequence (P00742 235-488 limits assumed): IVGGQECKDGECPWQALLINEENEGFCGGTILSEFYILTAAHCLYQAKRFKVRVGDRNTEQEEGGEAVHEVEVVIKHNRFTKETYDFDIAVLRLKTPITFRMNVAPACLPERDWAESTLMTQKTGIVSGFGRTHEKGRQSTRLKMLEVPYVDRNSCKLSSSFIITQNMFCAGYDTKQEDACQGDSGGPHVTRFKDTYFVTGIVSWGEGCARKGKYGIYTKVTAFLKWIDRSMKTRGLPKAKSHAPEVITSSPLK
Tissue-type plasminogen activator, sequence (P00750 whole entry): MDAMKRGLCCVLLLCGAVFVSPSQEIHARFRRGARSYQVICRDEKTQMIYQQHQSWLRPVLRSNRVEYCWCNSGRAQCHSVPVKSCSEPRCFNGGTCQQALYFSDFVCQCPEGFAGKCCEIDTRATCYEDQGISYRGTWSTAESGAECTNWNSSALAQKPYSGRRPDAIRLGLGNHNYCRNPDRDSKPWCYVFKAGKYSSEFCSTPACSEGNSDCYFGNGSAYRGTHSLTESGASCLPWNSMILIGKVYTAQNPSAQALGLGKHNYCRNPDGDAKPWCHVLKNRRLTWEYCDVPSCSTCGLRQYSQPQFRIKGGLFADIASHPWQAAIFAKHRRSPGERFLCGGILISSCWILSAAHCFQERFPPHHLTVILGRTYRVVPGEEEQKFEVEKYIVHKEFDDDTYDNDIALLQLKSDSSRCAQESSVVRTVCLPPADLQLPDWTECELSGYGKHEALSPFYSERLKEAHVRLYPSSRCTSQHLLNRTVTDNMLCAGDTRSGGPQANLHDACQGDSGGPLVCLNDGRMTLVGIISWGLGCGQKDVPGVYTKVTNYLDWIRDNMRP
Plasma kallikrein, sequence (P03952 20-390 limits assumed): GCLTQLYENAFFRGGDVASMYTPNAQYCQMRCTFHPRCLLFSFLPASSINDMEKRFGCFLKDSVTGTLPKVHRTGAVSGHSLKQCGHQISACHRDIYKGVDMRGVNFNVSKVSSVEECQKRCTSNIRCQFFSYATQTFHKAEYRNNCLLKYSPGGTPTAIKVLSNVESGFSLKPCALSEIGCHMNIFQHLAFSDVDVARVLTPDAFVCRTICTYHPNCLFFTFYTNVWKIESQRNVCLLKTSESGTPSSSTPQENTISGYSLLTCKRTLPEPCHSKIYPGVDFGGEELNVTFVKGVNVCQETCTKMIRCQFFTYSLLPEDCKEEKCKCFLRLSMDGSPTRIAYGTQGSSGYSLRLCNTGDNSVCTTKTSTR
Plasma kallikrein, sequence (P03952 391-638 limits assumed): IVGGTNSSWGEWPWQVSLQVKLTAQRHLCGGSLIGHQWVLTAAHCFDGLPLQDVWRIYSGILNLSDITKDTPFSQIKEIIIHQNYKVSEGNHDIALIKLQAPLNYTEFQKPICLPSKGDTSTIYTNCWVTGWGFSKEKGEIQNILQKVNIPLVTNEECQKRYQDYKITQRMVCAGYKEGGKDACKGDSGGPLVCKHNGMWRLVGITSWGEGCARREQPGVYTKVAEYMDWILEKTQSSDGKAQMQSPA
Plasminogen, sequence (P00747 97-580 limits assumed): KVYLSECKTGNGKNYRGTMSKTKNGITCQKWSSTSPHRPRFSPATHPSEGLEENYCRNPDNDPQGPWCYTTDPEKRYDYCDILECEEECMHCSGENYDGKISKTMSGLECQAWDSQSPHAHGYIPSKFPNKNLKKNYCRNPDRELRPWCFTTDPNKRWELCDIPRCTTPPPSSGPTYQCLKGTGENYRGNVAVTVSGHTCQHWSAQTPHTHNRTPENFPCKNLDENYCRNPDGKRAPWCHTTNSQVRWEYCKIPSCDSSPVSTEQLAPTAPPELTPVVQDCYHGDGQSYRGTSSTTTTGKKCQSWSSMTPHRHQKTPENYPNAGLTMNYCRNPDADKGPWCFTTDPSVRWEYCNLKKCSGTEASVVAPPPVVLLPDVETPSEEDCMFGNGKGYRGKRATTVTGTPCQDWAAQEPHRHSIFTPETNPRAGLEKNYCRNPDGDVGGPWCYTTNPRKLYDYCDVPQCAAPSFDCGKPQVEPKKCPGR
Plasminogen, sequence (P00747 581-810 limits assumed): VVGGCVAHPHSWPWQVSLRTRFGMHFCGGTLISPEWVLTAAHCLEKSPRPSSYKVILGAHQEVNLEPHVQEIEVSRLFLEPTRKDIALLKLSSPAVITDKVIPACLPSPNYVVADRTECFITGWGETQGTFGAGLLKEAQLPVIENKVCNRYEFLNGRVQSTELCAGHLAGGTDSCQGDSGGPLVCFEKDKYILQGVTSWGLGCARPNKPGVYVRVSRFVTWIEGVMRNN

Structure (SMILES)	IC50 (Coagulation factor X) [µM]	2PT (Plasma [1]) [µM]	inhibition at 10 µM (CYP3A4) [%]	2PT (Plasma [2]) [µM]	Ratio (Mus musculus [3])	also measured
O=C(CCS(=O)(=O)c1ccc2cc(Cl)ccc2c1)N1CCN(c2cccc3ncc([N+](=O)[O-])n23)CC1	0.024	3.6				
CCOC(=O)Cc1cn2c(N3CCN(C(=O)CCS(=O)(=O)c4ccc5cc(Cl)ccc5c4)CC3)cccc2n1	0.093	5.1				
Cc1cn2c(N3CCN(C(=O)CCS(=O)(=O)c4ccc5cc(Cl)ccc5c4)CC3)cccc2n1	0.012	0.96	58	1.3	2.9	
CNC(=O)Cc1cn2c(N3CCN(C(=O)CCS(=O)(=O)c4ccc5cc(Cl)ccc5c4)CC3)cccc2n1	0.041	2				
CN(C(=O)CCS(=O)(=O)c1ccc2cc(Cl)ccc2c1)C1CCN(c2cccc3nccn23)CC1	0.84					
CC(=O)Nc1cnc2cccc(N3CCN(C(=O)CCS(=O)(=O)c4ccc5cc(Cl)ccc5c4)CC3)n12	0.024	1.8				
CC(C)(O)Cc1cn2c(N3CCN(C(=O)CCS(=O)(=O)c4ccc5cc(Cl)ccc5c4)CC3)cccc2n1	0.022	0.86	26	1.7	2.4	
O=C(CCS(=O)(=O)c1ccc2cc(Cl)ccc2c1)N1CCN(c2ccn3ccnc3c2)CC1	0.078	2.2				
O=C(CCS(=O)(=O)c1ccc2cc(Cl)ccc2c1)N1CCN(c2ccc3nccn3c2)CC1	0.087	2.9				
Nc1cnc2cccc(N3CCN(C(=O)CCS(=O)(=O)c4ccc5cc(Cl)ccc5c4)CC3)n12	0.035	0.73	52	1.5	2.4	
O=C(CCS(=O)(=O)c1ccc2cc(Cl)ccc2c1)N1CCN(c2cccc3ncc(CO)n23)CC1	0.029	1.7				
CC(C)(O)c1cn2c(N3CCN(C(=O)CCS(=O)(=O)c4ccc5cc(Cl)ccc5c4)CC3)cccc2n1	0.018	2.1				
CC(O)Cc1cn2c(N3CCN(C(=O)CCS(=O)(=O)c4ccc5cc(Cl)ccc5c4)CC3)cccc2n1 (stereo not given)	0.018	1.1	33	1.5	3.2	
CC(=N)N1CC[C@H](Oc2ccc([C@H](Cc3ccc4ccc(C(=N)N)cc4c3)C(=O)O)cc2)C1 [DX-9065A]		0.81				Activity (Mus musculus [4]): Active; Activity (Mus musculus [5]): Active
O=C(CCS(=O)(=O)c1ccc2cc(Cl)ccc2c1)N1CCN(c2cccc3nccn23)CC1	0.021	1.4	45	1.7	2.5	
NC(=O)Cc1cn2c(N3CCN(C(=O)CCS(=O)(=O)c4ccc5cc(Cl)ccc5c4)CC3)cccc2n1	0.045	2.1				
CN(C)C(=O)Cc1cn2c(N3CCN(C(=O)CCS(=O)(=O)c4ccc5cc(Cl)ccc5c4)CC3)cccc2n1	0.057	2.5				
CC(O)c1cn2c(N3CCN(C(=O)CCS(=O)(=O)c4ccc5cc(Cl)ccc5c4)CC3)cccc2n1 (stereo not given)	0.02	1.2	23	1.8	2.5	
O=C(CCS(=O)(=O)c1ccc2cc(Cl)ccc2c1)N1CCN(c2cccc3nc(CO)cn23)CC1	0.009	1.4	15	1.4	1.3	Ki (Coagulation factor X): 0.008 µM; Ki (Prothrombin): 0.96 µM; Ki (Plasma kallikrein): 14 µM; Ki (Trypsin): > 60 µM; Ki (Plasminogen): > 60 µM; Ki [6]: > 60 µM; concentration at 5 min [7]: 540 ng/mL; AUC [8]: 730 ng·h/mL; MRT [9]: 1.97 h; Vd [10]: 0.81 L/kg; clearance [11]: 7.33 mL/min/kg; Cmax [12]: 500 ng/mL; Tmax [13]: 1.33 h; AUC [14]: 2260 ng·h/mL; MRT [15]: 3.6 h; bioavailability [16]: 30.5%

— ChEMBL document CHEMBL1143896, “Discovery of piperazinylimidazo[1,2-a]pyridines as novel S4 binding elements for orally active factor Xa inhibitors” (Bioorg Med Chem, 2008)
